Measured values: ChEMBL document CHEMBL1141435, “Serinocyclins A and B, cyclic heptapeptides from Metarhizium anisopliae” (J Nat Prod, 2007)

Tests used:
[1] = test system: Escherichia coli; test: Antibacterial activity against Escherichia coli at 10 ug/disc after 48 hrs by disc diffusion assay; assay type: functional; conditions: read-out: IZ
Procedure, shortened: (§1)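 Target strains grown on nutrient agar plates (9 cm), each spread with 0.6 mL of a 24 h nutrient broth culture and dried 1 h. Samples went onto 7 mm filter paper disks in 10 µL MeOH and were air-dried 1 h before placement. Inhibition zones were checked every 24 h for 4 days. Tetracycline at 10 µg/disk was the positive control, MeOH and formic acid at 10 µL/disk the negatives.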

[2] = test system: Bacillus cereus; test: Antibacterial activity against Bacillus cereus at 10 ug/disc after 48 hrs by disc diffusion assay; assay type: functional; conditions: read-out: IZ; procedure, shortened: as §1
[3] = test system: Colletotrichum; test: Antifungal activity against Colletotrichum acutatum at 10 ug/disc after 48 hrs by disc diffusion assay; assay type: functional; conditions: read-out: IZ
Procedure, shortened: (§2)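 Fungal targets grown on potato dextrose agar plates (9 cm), each spread with 0.6 mL of a conidial suspension (ca. 1 × 10^6 conidia/mL H2O) and dried 1 h. Samples went onto 7 mm filter paper disks in 10 µL MeOH, air-dried 1 h, then placed on the plates. Inhibition zones were read every 24 h for 4 days. Filipin at 10 µg/disk was the positive control, MeOH and formic acid at 10 µL/disk the negatives.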

[4] = test system: Botrytis; test: Antifungal activity against Botrytis cinerea at 10 ug/disc after 48 hrs by disc diffusion assay; assay type: functional; conditions: read-out: IZ; procedure, shortened: as §2
[5] = test system: Beauveria bassiana; test: Antifungal activity against Beauveria bassiana at 10 ug/disc after 48 hrs by disc diffusion assay; assay type: functional; conditions: read-out: IZ; procedure, shortened: as §2
[6] = test system: Saccharomyces cerevisiae; test: Antifungal activity against Saccharomyces cerevisiae at 10 ug/disc after 48 hrs by disc diffusion assay; assay type: functional; conditions: read-out: IZ
Procedure, shortened: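 Yeast grown on 1% yeast extract, 2% peptone, 1.5% agar with either 2% dextrose or 2% glycerol. Plates were spread with 0.5 mL of a suspension in H2O adjusted to OD600 0.5 and dried 1 h. Samples went onto 7 mm paper disks in 10 µL MeOH, air-dried 1 h. Zones were read every 24 h for 4 days. Filipin at 10 µg/disk was the positive control, MeOH and formic acid the negatives.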

[7] = test system: Aedes aegypti; test: Induction of locomotory deffect in Aedes aegypti Rockefeller larvae after 24 hrs; assay type: functional, organism-based
Procedure, shortened: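 Eggs hatched under vacuum for 30 min and larvae kept at 25 °C in tap water with liver powder suspension. At 24 h posthatch, 7–11 larvae per well of a 24-well plate were placed in 0.9 mL food/water. Treatments were added in 100 µL distilled water, and effects were scored 24 h later.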

Row | SMILES | zone of inhibition at 10 µg/disc [1] | zone of inhibition at 10 µg/disc [2] | zone of inhibition at 10 µg/disc [3] | zone of inhibition at 10 µg/disc [4] | zone of inhibition at 10 µg/disc [5] | zone of inhibition at 10 µg/disc [6] | EC50 [7]
1 | CCCCC[C@@H](O)[C@H]1C(=O)O[C@H](C)[C@@H](O)/C=C/C=C/C=C/C=C/C=C(\C)[C@@H](O)C[C@H](O)C[C@H](O)C[C@H](O)C[C@H](O)C[C@H](O)C[C@@H]1O [FILIPIN] | > 5 mm | > 5 mm | > 5 mm | > 5 mm | > 5 mm | > 5 mm | –
2 | NCC[C@H](O)C[C@H]1NC(=O)[C@H](CO)NC(=O)[C@@H]2C[C@@H](O)CN2C(=O)C2(CC2)NC(=O)[C@H](CO)NC(=O)[C@@H](CO)NC(=O)CCNC1=O [SERINOCYCLIN A] | – | – | – | – | – | – | 59 ppm
3 | CN(C)[C@@H]1C(O)=C(C(N)=O)C(=O)[C@@]2(O)C(O)=C3C(=O)c4c(O)cccc4[C@@](C)(O)[C@H]3C[C@@H]12 [TETRACYCLINE] | > 5 mm | > 5 mm | > 5 mm | > 5 mm | > 5 mm | > 5 mm | –
